Measured values gathered from unrelated publications.
Each line is one published result; the experiments were not run side by side. pIC50: −log10 of the molar value.
Effect on: cell growth or viability

Structure (SMILES) | cell line | method | time | endpoint | value
Oc1ccc(-c2ccc3cc(O)ccc3c2)c(O)c1 | CHL | MTT | 24 h | IC50 | 119 µg/mL
CC(C)C[C@H](NC(=O)[C@H](Cc1ccccc1)NC(=O)c1cnccn1)B(O)O | HuTu80 | ATP luminescence |  | pIC50 | 7.85
C[C@@H](Oc1cc(-c2cnn(C3CCNCC3)c2)cnc1N)c1c(Cl)ccc(F)c1Cl | BJ |  | 72 h | pIC50 | 5.68
C[C@@H](Oc1cc(-c2cnn(C3CCNCC3)c2)cnc1N)c1c(Cl)ccc(F)c1Cl | SW-1736 | MTT | 72 h | pIC50 | 5.60
CC(=O)O[C@H]1C(=O)[C@@]2(C)[C@H]([C@H](OC(=O)c3ccccc3)[C@]3(O)C[C@H](OC(=O)[C@H](O)[C@@H](NC(=O)c4ccccc4)c4ccccc4)C(C)=C1C3(C)C)[C@]1(OC(C)=O)CO[C@@H]1C[C@@H]2O | LN-18 |  |  | IC50 | 1 µg/mL
C[C@H]1[C@@H](O)O[C@@H]2O[C@@]3(C)CC[C@H]4[C@H](C)CC[C@@H]1[C@@]24OO3 | IOSE-144 | CCK-8 | 48 h | pIC50 | < 4.30
COc1cc2nccc(Oc3ccc(NC(=O)C4(C(=O)Nc5ccc(F)cc5)CC4)cc3)c2cc1OC | BJ |  | 72 h | pIC50 | 5.34
O=C(N/N=C/c1c(O)ccc2ccccc12)c1cc(-c2ccc3ccccc3c2)n[nH]1 | 1205Lu | MTS | 48 h | pIC50 | 5.24
COc1cccc2c1C(=O)c1c(O)c3c(c(O)c1C2=O)C[C@@](O)(C(=O)CO)C[C@@H]3O[C@H]1C[C@H](N)[C@H](O)[C@H](C)O1 | WI-38 VA13 | MTT | 48 h | IC50 | 0.22 µg/mL
Oc1ccc(Nc2nc(-c3ccc(Cl)cc3)cs2)cc1 | 1205Lu | MTS | 72 h | pIC50 | 4.14
Cc1cc(Nc2ncc(Cl)c(Nc3ccccc3S(=O)(=O)C(C)C)n2)c(OC(C)C)cc1C1CCNCC1 | BJ |  | 72 h | pIC50 | 5.59
